CDK5 inh – inhibitors of human CDK5/p35 kinase. Recombinant CDK5/p35, ADP-Glo luminescence, 60 min. inhibition, % at 10 µM. 0.01% of 330,000 active. Q00535+Q15078;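 active = highest replicate inhibition of at least 50% and at least 75% of replicates reaching 50%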
Dyrk1A ADPGlo – Dyrk1A (rat) kinase inhibition; ADP-Glo luminescence, NFATc1 peptide; inhibition, % at 12.5 µM; 0.43% of 310,000 active; in the data active = inhibition above about 50%
GSK3 alpha inh – human GSK-3 alpha kinase inhibition; ADP-Glo luminescence, 60 min; 0.1% of 320,000 active; P49840; inhibition, % at 10 µM;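 active = more than half of replicates show inhibition above 20%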;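 note: GST-tagged GSK-3 alpha with peptide substrate and 25 µM ATP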
STK33 kinase inh – inhibitors of human STK33 kinase. purified STK33, MBP phosphorylation, ADP-Glo luminescence. Q9BYT3. AID 2661. 0.073% of 320,000 active. inhibition, % at 10 µM;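 active = inhibition at or above 25%, using the most active replicate where run in duplicate; inactive = inhibition below 25%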
Target sequence (Q9BYT3 whole entry, looked up): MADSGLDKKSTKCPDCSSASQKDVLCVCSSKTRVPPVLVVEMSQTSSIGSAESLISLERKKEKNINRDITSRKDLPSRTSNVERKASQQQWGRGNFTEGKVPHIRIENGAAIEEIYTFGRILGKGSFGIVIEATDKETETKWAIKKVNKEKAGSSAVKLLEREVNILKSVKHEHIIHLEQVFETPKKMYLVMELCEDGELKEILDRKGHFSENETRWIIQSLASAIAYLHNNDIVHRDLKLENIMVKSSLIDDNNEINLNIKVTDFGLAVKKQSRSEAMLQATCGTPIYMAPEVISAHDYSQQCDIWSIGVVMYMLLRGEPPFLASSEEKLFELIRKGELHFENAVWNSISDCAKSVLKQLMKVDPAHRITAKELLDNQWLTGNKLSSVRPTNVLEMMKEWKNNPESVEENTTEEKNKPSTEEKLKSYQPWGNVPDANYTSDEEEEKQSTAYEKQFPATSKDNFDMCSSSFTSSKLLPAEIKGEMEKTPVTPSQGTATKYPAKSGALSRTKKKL
GSK3beta inhib – inhibitors of human GSK3beta kinase; P49841; GST-GSK3beta kinase, ADP-Glo luminescence, 60 min; active compounds read low; activity score (negative = inhibition), % at 10 µM; 0.038% of 300,000 active; AID 2097;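 active = more than half of replicate wells score below -50%, meaning over 50% inhibition versus plate controls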
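Assay system: GST-fused GSK3beta enzyme, cell-free / Medium: Tris pH 7.5 buffer with MgCl2, DTT, BSA, heparin / Also added: peptide substrate plus 25 µM ATP (final) / Compound: 10 µM single point / Timing: kinase reaction with compound 60 min at room temperature / Detection: ADP-Glo luminescence / Benchmarks: DMSO neutral wells and GW8510 at 20 µM as positive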
Dyrk1A artifact – counter-screen for Dyrk1A inhibitors: ADP-Glo luciferase artifacts. ADP-Glo luciferase artifact assay, no Dyrk1A, luminescence. 1,300 tested, under 10 active. shares compounds with Dyrk1A ADPGlo. AC50, µM (doses to about 12 µM);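 active = fitted half-maximal dose AC50 no more than ten times the top valid tested dose, with luminescence dropping as dose rises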
A number is an active result. This is one part of a sample in which hits are shown more often than they occur.

Screening Nc1nc(NCc2ccccc2)nc(NCCO)c1[N+](=O)[O-] returned CDK5 inh inactive, GSK3 alpha inh inactive, STK33 kinase inh inactive and GSK3beta inhib inactive.
`CCC(CO)Oc1cc(NC(=O)c2ccc(C)cc2)c2ncn(C(C)C)c2c1` (centres undefined) gave CDK5 inh inactive, Dyrk1A ADPGlo inactive, GSK3 alpha inh inactive and STK33 kinase inh inactive.
COc1cc(/C=C2\SC(N)=NC2=O)cc(Cl)c1O was read as CDK5 inh inactive, Dyrk1A ADPGlo 61.1, GSK3 alpha inh inactive, STK33 kinase inh inactive, GSK3beta inhib inactive and Dyrk1A artifact inactive.
CC(C)(C)C(=O)Nc1ccccc1C(=O)NCCC(=O)Nc1ccccc1 was read as CDK5 inh inactive, Dyrk1A ADPGlo inactive, GSK3 alpha inh inactive, STK33 kinase inh inactive and GSK3beta inhib inactive.
CCOC(=O)c1ccc2ncc(C(=O)OCC)c(NCCN3CCOCC3)c2c1 was read as CDK5 inh inactive, Dyrk1A ADPGlo inactive, GSK3 alpha inh inactive, STK33 kinase inh inactive and GSK3beta inhib inactive.
For CCCCN(C(=O)C(C)(C)Oc1ccc(Cl)cc1)c1c(N)n(CCC)c(=O)[nH]c1=O the results were CDK5 inh inactive, Dyrk1A ADPGlo inactive, GSK3 alpha inh inactive and STK33 kinase inh inactive.
`CN=C1S/C(=C\c2ccc(O)c(Br)c2)C(=O)N1C` gave CDK5 inh inactive, Dyrk1A ADPGlo 91.0, GSK3 alpha inh inactive, STK33 kinase inh inactive, GSK3beta inhib inactive and Dyrk1A artifact inactive.
For C=CC(C)(C)c1c(O)c(CC=C(C)C)c(O)c2c(=O)c3ccc(O)c(O)c3oc12 the results were CDK5 inh inactive, Dyrk1A ADPGlo 98.6, GSK3 alpha inh inactive, STK33 kinase inh inactive, GSK3beta inhib inactive and Dyrk1A artifact inactive.
For Cc1cc(Nc2ccccc2)nc2cc(O)ccc12 the results were CDK5 inh inactive, Dyrk1A ADPGlo 73.8, GSK3 alpha inh inactive, STK33 kinase inh inactive, GSK3beta inhib inactive and Dyrk1A artifact inactive.
O=C(Nc1cccc(-c2cn3cccnc3n2)c1)c1ccc(Br)o1 was read as CDK5 inh inactive, Dyrk1A ADPGlo 51, GSK3 alpha inh inactive, STK33 kinase inh 32, GSK3beta inhib inactive and Dyrk1A artifact inactive.
For CCc1cc(-c2[nH]ncc2-c2ccc3c(c2)OCO3)c(O)cc1O the results were CDK5 inh inactive, Dyrk1A ADPGlo 52, GSK3 alpha inh inactive, STK33 kinase inh inactive, GSK3beta inhib inactive and Dyrk1A artifact inactive.
Screening Cc1cccc(NC(=O)Nc2ccc3c(c2)CCC3)c1 returned CDK5 inh inactive, Dyrk1A ADPGlo inactive, GSK3 alpha inh inactive, STK33 kinase inh inactive and GSK3beta inhib inactive.
N=C1S/C(=C\c2ccc(O)cc2)C(=O)N1c1ccc(F)cc1 was read as CDK5 inh inactive, Dyrk1A ADPGlo 77.8, GSK3 alpha inh inactive, STK33 kinase inh inactive, GSK3beta inhib inactive and Dyrk1A artifact inactive.
For O=[N+]([O-])c1cc([N+](=O)[O-])c2oc(-c3ccccc3)c(Br)c2c1O the results were CDK5 inh inactive, Dyrk1A ADPGlo 76, GSK3beta inhib inactive and Dyrk1A artifact inactive.
`CCCCNCCCCOc1ccccc1` gave CDK5 inh inactive, Dyrk1A ADPGlo inactive, GSK3 alpha inh inactive, STK33 kinase inh inactive and GSK3beta inhib inactive.
`CCOc1ccc2noc3c2c1C(=O)c1ccccc1-3` gave CDK5 inh inactive, Dyrk1A ADPGlo inactive, GSK3 alpha inh inactive, STK33 kinase inh inactive and GSK3beta inhib inactive.
`CCOC(=O)c1cnc2ccc(C)cc2c1Nc1ccc(N2CCOCC2)cc1` gave CDK5 inh inactive, Dyrk1A ADPGlo 60.8, GSK3 alpha inh inactive, STK33 kinase inh inactive, GSK3beta inhib inactive and Dyrk1A artifact inactive.
CCC(C)[C@H]1CNCCN1CC1(c2ccccc2)CC1 (some centres undefined) was read as CDK5 inh inactive, Dyrk1A ADPGlo inactive, GSK3 alpha inh inactive, STK33 kinase inh inactive and GSK3beta inhib inactive.
`C/C=C/C(=O)Nc1cccc(C2=NOC3(C2)C[C@@H](C(N)=O)N(C(=O)/C(C)=C/C)C3)c1` (some centres undefined) gave CDK5 inh inactive, Dyrk1A ADPGlo inactive, GSK3 alpha inh inactive, STK33 kinase inh inactive and GSK3beta inhib inactive.
O=C(CSc1n[nH]c(=O)n1-c1ccc2c(c1)OCCO2)Nc1ccccc1 was read as CDK5 inh inactive, Dyrk1A ADPGlo inactive, GSK3 alpha inh inactive, STK33 kinase inh inactive and GSK3beta inhib inactive.
`Nc1ccc(-c2ccc(C(=O)O)s2)cn1` gave CDK5 inh inactive, Dyrk1A ADPGlo 71.0, GSK3 alpha inh inactive, STK33 kinase inh inactive, GSK3beta inhib inactive and Dyrk1A artifact inactive.

Screening results as filed in PubChem.
